Reference: publication PMC4180501 (Biochimica et biophysica acta, 2012)
Residue numbers refer to the chain shown, from its start.

Tests used:
GK- W257 (W99R/W167F) [1] = target: T1, GK- W257 (W99R/W167F) (Homo sapiens, UniProt P35557, W167F/W99R); test: NADP+-coupled spectrophotometric kinetic assay; type: biochemical; settings: W-257, no GKA
T1 sequence (P35557 1-465 W99R/W167F): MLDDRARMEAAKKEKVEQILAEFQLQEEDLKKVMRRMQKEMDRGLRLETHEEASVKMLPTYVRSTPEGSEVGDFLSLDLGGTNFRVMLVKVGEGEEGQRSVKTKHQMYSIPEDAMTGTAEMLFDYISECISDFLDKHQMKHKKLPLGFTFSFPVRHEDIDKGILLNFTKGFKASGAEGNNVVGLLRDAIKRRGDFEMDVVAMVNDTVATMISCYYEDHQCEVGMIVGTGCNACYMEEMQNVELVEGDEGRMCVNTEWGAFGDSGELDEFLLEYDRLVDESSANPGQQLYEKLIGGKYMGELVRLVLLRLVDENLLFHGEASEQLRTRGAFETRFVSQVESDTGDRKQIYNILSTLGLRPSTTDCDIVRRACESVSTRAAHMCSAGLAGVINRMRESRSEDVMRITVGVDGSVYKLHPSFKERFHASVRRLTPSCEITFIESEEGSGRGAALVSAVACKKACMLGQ

GK-WT [2] = target: T2, GK-WT (Homo sapiens, UniProt P35557); test: D-glucose binding by tryptophan fluorescence titration; settings: for ΔG of glucose binding / ΔH of glucose binding / ΔS of glucose binding: pure wild type GK, 25 °C, pH 7.3, Vant Hoff plot
T2 sequence (P35557 1-465): T1 sequence (P35557 1-465 W99R/W167F) with R99W, F167W

GK- W257 (W99R/W167F) [3] = target: T1, GK- W257 (W99R/W167F); test: DSC thermal denaturation; settings: W-257 in buffer, 300 mM D-glucose
Procedure, shortened: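 Samples were degassed and scanned by DSC at 0.25 degree/min against a reference holding everything except protein. Tm and calorimetric ΔH were taken by integrating the Cp-vs-temperature thermogram; Cpm is the apparent heat capacity at the maximum.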

GK- W257 (W99R/W167F) [4] = target: T1, GK- W257 (W99R/W167F); test: D-glucose binding by tryptophan fluorescence titration; settings: W-257, no GKA
GK-WT [5] = target: T2, GK-WT; test: DSC thermal denaturation
Procedure, shortened: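 Wild-type recombinant human GK was run by DSC at 0.3 mg/ml (6 µM) in 5 mM phosphate, 100 mM KCl, pH 7.3, in buffer or 20% glycerol, with glucose up to 300 mM. The scan was 0.25 degree/min against a protein-free reference. Tm was plotted against glucose and fit to a hyperbola for EC50. Unfolding rate constant used k=vCp/(Qt−Q) to derive activation energy.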

[6] = GK-WT in 20% glycerol, 300 mM D-glucose
[7] = GK-WT in buffer, 300 mM D-glucose
[8] = GK-WT, 20% glycerol, 7.5 mM D-glucose
[9] = GK-WT, 20% glycerol, 50 mM D-glucose
[10] = GK-WT, 20% glycerol, 100 mM D-glucose
[11] = GK-WT, 20% glycerol, 200 mM D-glucose
[12] = GK-WT, buffer, 7.5 mM D-glucose
[13] = GK-WT, buffer, 100 mM D-glucose
[14] = GK-WT, buffer, 200 mM D-glucose

With OC[C@H]1OC(O)[C@H](O)[C@@H](O)[C@@H]1O (stereo partly drawn) [D-glucose] the “Glucose S0.5” value (GK- W257 (W99R/W167F) [1]; 30% glycerol) was 4.70 mM, the kcat (GK- W257 (W99R/W167F) [1]; 30% glycerol) was 6.37 s⁻¹ and the “nH (Hill coefficient towards glucose)” value (GK- W257 (W99R/W167F) [1]; 30% glycerol) was 1.43. The “Glucose S0.5” value (GK- W257 (W99R/W167F) [1]; no glycerol) was 9.82 mM, the kcat (GK- W257 (W99R/W167F) [1]; no glycerol) was 12.4 s⁻¹ and the kcat/S0.5 (GK- W257 (W99R/W167F) [1]; no glycerol) was 1270 M⁻¹ s⁻¹. The “nH (Hill coefficient towards glucose)” value (GK- W257 (W99R/W167F) [1]; no glycerol) was 1.23, the Kd (GK-WT [2]; D-glucose binding KD, GK-WT, no GKA, 20% glycerol) was 1.8 mM and the Kd (GK-WT [2]; D-glucose binding KD, GK-WT, no GKA, no glycerol) was 7.4 mM. For the same compound, the Kd (GK-WT [2]; glucose KD, 11 °C, absence of glycerol) was 13.7 mM, the Kd (GK-WT [2]; glucose KD, 45 °C, presence of glycerol) was 1.15 mM and the “ΔG of glucose binding” value (GK-WT [2]; 20% glycerol) was -3.82 kcal/mol. The “ΔH of glucose binding” value (GK-WT [2]; 20% glycerol) was 4.78 ± 0.72 kcal/mol, the “ΔS of glucose binding” value (GK-WT [2]; 20% glycerol) was 120+/−9 J/mol*K and the “ΔG of glucose binding” value (GK-WT [2]; no glycerol) was -3.13 kcal/mol. The “ΔH of glucose binding” value (GK-WT [2]; no glycerol) was 8.13 ± 0.48 kcal/mol, the “ΔS of glucose binding” value (GK-WT [2]; no glycerol) was 157+/−4 J/mol*K and the “Cp^m” value (GK- W257 (W99R/W167F) [3]) was 122.6 kJ/mol/°C. The ΔH thermal denaturation (GK- W257 (W99R/W167F) [3]) was 158 kcal/mol, the Tm (GK- W257 (W99R/W167F) [3]; DSC) was 51.2 °C and the Kd (GK- W257 (W99R/W167F) [4]; 20% glycerol) was 2.09 mM. The Kd (GK- W257 (W99R/W167F) [4]; no glycerol) was 11.3 mM, the EC50 (GK-WT [5]; EC50 of glucose dependency of heat capacity (Cp), 20% glycerol, hyperbolic fit) was 35 mM and the “Cp^m” value (GK-WT [5]; [6]) was 222.2 kJ/mol/°C. For the same compound, the ΔH thermal denaturation (GK-WT [5]; [6]) was 169 kcal/mol, the Tm (GK-WT [5]; GK-WT in 20% glycerol, 300 mM D-glucose, DSC) was 56.9 °C and the “Cp^m” value (GK-WT [5]; [7]) was 130.5 kJ/mol/°C. The ΔH thermal denaturation (GK-WT [5]; [7]) was 135 kcal/mol, the Tm (GK-WT [5]; GK-WT in buffer, 300 mM D-glucose, DSC) was 52.2 °C and the “Cp^m” value (GK-WT [5]; [8]) was 148.1 kJ/mol/°C. For the same compound, the Ea thermal denaturation (GK-WT [5]; [8]) was 175.3 kcal/mol, the Tm (GK-WT [5]; [8]) was 52.6 °C and the “Cp^m” value (GK-WT [5]; [9]) was 186.2 kJ/mol/°C. For the same compound, the Ea thermal denaturation (GK-WT [5]; [9]) was 190.1 kcal/mol, the Tm (GK-WT [5]; [9]) was 54.8 °C and the “Cp^m” value (GK-WT [5]; [10]) was 196.2 kJ/mol/°C. For the same compound, the Ea thermal denaturation (GK-WT [5]; [10]) was 193.6 kcal/mol, the Tm (GK-WT [5]; [10]) was 55.5 °C and the “Cp^m” value (GK-WT [5]; [11]) was 212.5 kJ/mol/°C. It also gave an Ea thermal denaturation (GK-WT [5]; [11]) of 190.1 kcal/mol, a Tm (GK-WT [5]; [11]) of 56.3 °C and an Ea thermal denaturation (GK-WT [5]; GK-WT, 20% glycerol, 300 mM D-glucose) of 189.3 kcal/mol. For the same compound, the “Cp^m” value (GK-WT [5]; [12]) was 63.2 kJ/mol/°C, the Ea thermal denaturation (GK-WT [5]; [12]) was 120 kcal/mol and the Tm (GK-WT [5]; [12]) was 48.0 °C. The “Cp^m” value (GK-WT [5]; GK-WT, buffer, 25 mM D-glucose) was 90.8 kJ/mol/°C, the Ea thermal denaturation (GK-WT [5]; GK-WT, buffer, 25 mM D-glucose) was 134.4 kcal/mol and the Tm (GK-WT [5]; GK-WT, buffer, 25 mM D-glucose) was 49.5 °C. The “Cp^m” value (GK-WT [5]; GK-WT, buffer, 50 mM D-glucose) was 101.7 kJ/mol/°C, the Ea thermal denaturation (GK-WT [5]; GK-WT, buffer, 50 mM D-glucose) was 137.5 kcal/mol and the Tm (GK-WT [5]; GK-WT, buffer, 50 mM D-glucose) was 50.0 °C. The “Cp^m” value (GK-WT [5]; [13]) was 109.6 kJ/mol/°C, the Ea thermal denaturation (GK-WT [5]; [13]) was 136 kcal/mol and the Tm (GK-WT [5]; [13]) was 50.9 °C. For the same compound, the “Cp^m” value (GK-WT [5]; [14]) was 128.4 kJ/mol/°C, the Ea thermal denaturation (GK-WT [5]; [14]) was 140.3 kcal/mol and the Tm (GK-WT [5]; [14]) was 52.2 °C. It also gave an Ea thermal denaturation (GK-WT [5]; GK-WT, buffer, 300 mM D-glucose) of 137 kcal/mol.
